The source of these data is ChEMBL document CHEMBL4177743, “α-Methylation enhances the potency of isoprenoid triazole bisphosphonates as geranylgeranyl diphosphate synthase inhibitors” (Bioorg Med Chem, 2018).

pIC50: −log10 of the molar value. The source made the active and inactive calls. The calls are words filed in the database; no cut-off is given here.

For assay [1], the target named is T1, Geranylgeranyl pyrophosphate synthase (Homo sapiens, UniProt O95749).
T1 sequence (O95749 whole entry): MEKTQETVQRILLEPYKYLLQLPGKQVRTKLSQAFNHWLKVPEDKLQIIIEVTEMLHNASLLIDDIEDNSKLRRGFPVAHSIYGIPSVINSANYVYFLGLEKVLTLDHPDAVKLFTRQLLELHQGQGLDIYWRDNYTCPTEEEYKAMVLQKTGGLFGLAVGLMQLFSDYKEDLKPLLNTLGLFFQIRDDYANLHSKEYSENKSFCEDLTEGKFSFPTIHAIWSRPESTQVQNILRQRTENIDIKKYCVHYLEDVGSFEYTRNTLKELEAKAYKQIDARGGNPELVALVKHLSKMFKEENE
In words: Inhibition of recombinant GGDPS (unknown origin) using FPP as substrate pretreated for 10 mins followed by substrate addition measured after 30 mins in presence of [14C]-IPP by liquid scintillation counting method. An outline of the steps: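 Commercial recombinant GGDPS was used, following a previously described protocol. Each compound was run in duplicate at several concentrations across three independent experiments, and IC50 was reported with digeranyl bisphosphate as the positive control in every run.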

The target of assay [2] is T2, Farnesyl pyrophosphate synthase (Homo sapiens, UniProt P14324).
T2 sequence (P14324 whole entry): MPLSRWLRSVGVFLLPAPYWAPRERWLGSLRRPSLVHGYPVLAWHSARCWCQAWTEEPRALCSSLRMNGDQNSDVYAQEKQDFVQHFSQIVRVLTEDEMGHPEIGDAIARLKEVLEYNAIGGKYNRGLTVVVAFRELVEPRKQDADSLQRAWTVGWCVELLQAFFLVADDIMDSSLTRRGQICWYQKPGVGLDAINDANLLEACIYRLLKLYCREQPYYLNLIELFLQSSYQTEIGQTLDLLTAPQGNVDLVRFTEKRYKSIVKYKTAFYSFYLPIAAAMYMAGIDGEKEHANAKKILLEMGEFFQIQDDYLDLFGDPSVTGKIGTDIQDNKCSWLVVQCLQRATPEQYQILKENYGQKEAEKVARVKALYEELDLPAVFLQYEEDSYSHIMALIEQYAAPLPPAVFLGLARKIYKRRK
The assay is described as follows: Inhibition of recombinant FDPS (unknown origin) using GPP as substrate pretreated for 10 mins followed by substrate addition measured after 30 mins in presence of [14C]-IPP by liquid scintillation counting method. The procedure, abridged:
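Recombinant FDPS was a gift from an academic laboratory. Each compound was tested in duplicate at multiple concentrations across three independent experiments to obtain IC50, with zoledronic acid as positive control in every run.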

The species named for a further assay is Homo sapiens. In words: Selectivity ratio of IC50 for recombinant FDPS (unknown origin) to IC50 for recombinant GGDPS (unknown origin). An outline of the steps: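 Ratio of FDPS IC50 to GGDPS IC50. Both enzymes were recombinant: FDPS from an academic source, GGDPS commercial. Each IC50 came from duplicate wells at multiple concentrations in three independent experiments. Positive controls were zoledronic acid for FDPS and digeranyl bisphosphate for GGDPS.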

The target of assay [3] is T3, Geranylgeranyl pyrophosphate synthase (Homo sapiens) (UniProt O95749).
T3 sequence (whole entry): T1 sequence (O95749 whole entry)
In words: Inhibition of GGDPS in human […] cells assessed as decrease in Rab GTPase geranylgeranylation by measuring accumulation of intracellular lambda light chain after 48 hrs by ELISA. The format is cell-based. The procedure, abridged:
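RPMI-8226 myeloma cells were exposed for 48 h to a range of test concentrations, with lovastatin (10 μM) as positive control. Whole-cell lysates were made in RIPA buffer with protease and phosphatase inhibitors. Intracellular lambda light chain was quantified by human lambda ELISA and normalized to BCA total protein. Data are % of control, mean + SD, n=3; unpaired two-tailed t-test, p < 0.05.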
A general note: In an ELISA, binding on a coated surface is turned into a signal by an enzyme label.

For assay [4], the target named is T3, Geranylgeranyl pyrophosphate synthase (Homo sapiens). In words: Inhibition of GGDPS in human […] cells assessed as increase in Rap1a level at 1 to 10 uM by Western blot analysis. The format is cell-based. An outline of the steps: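 RPMI-8226 cells were treated for 48 h with varying compound concentrations or lovastatin (10 μM). RIPA lysates containing protease and phosphatase inhibitors were protein-equalized by BCA, then run on SDS-PAGE and transferred to PVDF. Blots were probed with an antibody detecting only unmodified (non-geranylgeranylated) Rap1a, with β-tubulin as loading control, and developed by HRP secondary and ECL.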
(In western blotting, separated proteins are transferred to a membrane and probed.)

Assay [5] shares this target. Particulars: 50 to 1000 nM.
For assay [6] the target is unchanged. Conditions: 50 to 1000 nM. This is another data set of the same source.

Usually pIC50 stands for −log10 of the IC50, conventionally taken in molar units. With `CC(C)=CCC/C(C)=C\Cn1cc(CC(C)(P(=O)(O)O)P(=O)(O)O)nn1`, the pIC50 was 6.04 in assay [1] and less than 4.00 in assay [2]. Besides, the Ratio IC50 in the assay listed under Homo sapiens is more than 108. Besides, the MEC in assay [3] and in assay [4] was 0.1 µM throughout.
For `CC(C)=CCCC(C)=CCn1cc(CC(C)(P(=O)(O)O)P(=O)(O)O)nn1` (mixture of isomers), the figures for the negative-log IC50 (pIC50) in assay [1] and in assay [2] were 5.90 and 4.21, respectively. Besides, in the assay listed under Homo sapiens, the Ratio IC50 stood at 49. Further, the MEC in assay [3] and in assay [4] was 0.1 µM each time.
Regarding `CC(C)=CCC/C(C)=C/CCn1cc(CC(C)(P(=O)(O)O)P(=O)(O)O)nn1` (mixture of isomers) [listing 1 of 2 here], the negative-log IC50 (pIC50) in assay [1] is 7.00; in assay [2] it was 4.62.
Turning to `CC(C)=CCC/C(C)=C\CCn1cc(CC(C)(P(=O)(O)O)P(=O)(O)O)nn1`, the negative-log IC50 (pIC50) in assay [2] was 4.22. Besides, the Ratio IC50 in the assay filed under Homo sapiens amounted to 693. Besides, the MEC in assay [3] and in assay [4] was 0.025 µM each time.
Regarding `CC(C)=CCCC(C)=CCn1cc(CC(P(=O)(O)O)P(=O)(O)O)nn1` (mixture of isomers), the inhibition entry in assay [5] and in assay [6] was “Active” in each case.
On to `CC(C)=CCC/C(C)=C/CCn1cc(CC(C)(P(=O)(O)O)P(=O)(O)O)nn1` [listing 1 of 2 here], for which, in assay [2], the pIC50 was 4.37.
As for `CCC(Cc1cn(CC=C(C)CCC=C(C)C)nn1)(P(=O)(O)O)P(=O)(O)O`, the pIC50 in assay [1] was 5.23; in assay [2], 4.03. In addition, the Ratio IC50 in the assay filed under Homo sapiens was found to be 16. For the same compound, the MEC in assay [3] and in assay [4] was 2.5 µM throughout.
Take `CC(C)=CCC/C(C)=C/Cn1cc(CC(C)(P(=O)(O)O)P(=O)(O)O)nn1`: the pIC50 in assay [1] is 4.69; in assay [2], 4.15. Besides, the Ratio IC50 in the assay filed under Homo sapiens was found to be 3.5. The MEC in assay [3] and in assay [4] was 5 µM throughout.
Consider `CC(C)=CCC/C(C)=C/CCn1cc(CC(C)(P(=O)(O)O)P(=O)(O)O)nn1` [listing 2 of 2 here], for which the Ratio IC50 in the assay listed under Homo sapiens amounted to 345. Besides, the MEC in assay [3] and in assay [4] was 0.02 µM each time.
For the compound `CC(C)=CCC/C(C)=C/CCn1cc(CC(C)(P(=O)(O)O)P(=O)(O)O)nn1` (mixture of isomers) [listing 2 of 2 here], in the assay filed under Homo sapiens, the Ratio IC50 was determined as 241. Also, the MEC in assay [3] and in assay [4] was 0.03 µM in each case.
